Tested on: NCI-H522
Experiment: Growth inhibition of human NCI-H522 cells at 10 uM after 48 hrs by SRB assay
Type: functional
Settings: NCI-H522, 48 h, read-out: GI
In short: (§1)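 NCI-60 primary one-dose screen run at the US NCI, with human tumour lines from nine cancer types. Compound added once at 10^-5 M, followed by 48 h incubation. End point was sulforhodamine B protein staining read spectrophotometrically. Result given as percent growth of treated cells against untreated controls, reported as % growth inhibition.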

Row | SMILES | inhibition of growth at 10 µM [%]
1 | Cc1ccc(C(=O)Nc2ccc(Cl)cc2C(=O)Nc2ccccc2)cc1 | 21

Tested on: T47D
Experiment: Growth inhibition of human T47D cells at 10 uM after 48 hrs by SRB assay
Type: functional
Settings: read-out: GI
In short: as §1

Row | SMILES | inhibition of growth at 10 µM [%]
2 | Cc1ccc(C(=O)Nc2ccc(Cl)cc2C(=O)Nc2ccccc2)cc1 | 20

Tested on: U-251
Experiment: Growth inhibition of human U251 cells at 10 uM after 48 hrs by SRB assay
Type: functional
Settings: U-251, 48 h, read-out: GI
In short: as §1

Row | SMILES | inhibition of growth at 10 µM [%]
3 | Cc1ccc(C(=O)Nc2ccc(Cl)cc2C(=O)Nc2ccccc2)cc1 | 14

Tested on: not listed separately
Experiment: Growth inhibition of human OVCAR8 cells at 10 uM after 48 hrs by SRB assay
Type: functional
Settings: OVCAR-8, 48 h, read-out: GI
In short: as §1

Row | SMILES | inhibition of growth at 10 µM [%]
4 | Cc1ccc(C(=O)Nc2ccc(Cl)cc2C(=O)Nc2ccccc2)cc1 | < 10

Tested on: SK-MEL-5
Experiment: Growth inhibition of human SK-MEL-5 cells at 10 uM after 48 hrs by SRB assay
Type: functional
Settings: SK-MEL-5, 48 h, read-out: GI
In short: as §1

Row | SMILES | inhibition of growth at 10 µM [%]
5 | Cc1ccc(C(=O)Nc2ccc(Cl)cc2C(=O)Nc2ccccc2)cc1 | 13

Tested on: NCI-H226
Experiment: Growth inhibition of human NCI-H226 cells at 10 uM after 48 hrs by SRB assay
Type: functional
Settings: NCI-H226, 48 h, read-out: GI
In short: as §1

Row | SMILES | inhibition of growth at 10 µM [%]
6 | Cc1ccc(C(=O)Nc2ccc(Cl)cc2C(=O)Nc2ccccc2)cc1 | < 10

Tested on: SK-MEL-2
Experiment: Growth inhibition of human SK-MEL-2 cells at 10 uM after 48 hrs by SRB assay
Type: functional
Settings: SK-MEL-2, 48 h, read-out: GI
In short: as §1

Row | SMILES | inhibition of growth at 10 µM [%]
7 | Cc1ccc(C(=O)Nc2ccc(Cl)cc2C(=O)Nc2ccccc2)cc1 | < 10

Tested on: SF-268
Experiment: Growth inhibition of human SF268 cells at 10 uM after 48 hrs by SRB assay
Type: functional
Settings: SF-268, 48 h, read-out: GI
In short: as §1

Row | SMILES | inhibition of growth at 10 µM [%]
8 | Cc1ccc(C(=O)Nc2ccc(Cl)cc2C(=O)Nc2ccccc2)cc1 | < 10

Tested on: MDA-MB-468
Experiment: Growth inhibition of human MDA-MB-468 cells assessed as cell growth at 10 uM after 48 hrs by SRB assay
Type: functional
Settings: MDA-MB-468, 48 h, read-out: GI
In short: as §1

Row | SMILES | inhibition of growth at 10 µM [%]
9 | Cc1ccc(C(=O)Nc2ccc(Cl)cc2C(=O)Nc2ccccc2)cc1 | 11

Tested on: not listed separately
Experiment: Growth inhibition of human NCI-ADR-RES cells at 10 uM after 48 hrs by SRB assay
Type: functional
Settings: read-out: GI
In short: as §1

Row | SMILES | inhibition of growth at 10 µM [%]
10 | Cc1ccc(C(=O)Nc2ccc(Cl)cc2C(=O)Nc2ccccc2)cc1 | < 10

Tested on: not listed separately
Experiment: Growth inhibition of human SF539 cells at 10 uM after 48 hrs by SRB assay
Type: functional
Settings: SF-539, 48 h, read-out: GI
In short: as §1

Row | SMILES | inhibition of growth at 10 µM [%]
11 | Cc1ccc(C(=O)Nc2ccc(Cl)cc2C(=O)Nc2ccccc2)cc1 | 29

Tested on: not listed separately
Experiment: Growth inhibition of human UACC257 cells at 10 uM after 48 hrs by SRB assay
Type: functional
Settings: UACC-257, 48 h, read-out: GI
In short: as §1

Row | SMILES | inhibition of growth at 10 µM [%]
12 | Cc1ccc(C(=O)Nc2ccc(Cl)cc2C(=O)Nc2ccccc2)cc1 | < 10

Tested on: HT-29
Experiment: Growth inhibition of human HT-29 cells at 10 uM after 48 hrs by SRB assay
Type: functional
Settings: HT-29, 48 h, read-out: GI
In short: as §1

Row | SMILES | inhibition of growth at 10 µM [%]
13 | Cc1ccc(C(=O)Nc2ccc(Cl)cc2C(=O)Nc2ccccc2)cc1 | < 10

Tested on: not listed separately
Experiment: Growth inhibition of human BT549 cells at 10 uM after 48 hrs by SRB assay
Type: functional
Settings: BT-549, 48 h, read-out: GI
In short: (§2)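 NCI primary one-dose screen. A single concentration of 10^-5 M was added to the cell culture, followed by 48 h incubation and an SRB protein-dye endpoint read spectrophotometrically. Results are growth percentage relative to untreated control cells, reported as % growth inhibition.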

Row | SMILES | inhibition of growth at 10 µM [%]
14 | Cc1ccc(C(=O)Nc2ccc(Cl)cc2C(=O)Nc2ccccc2)cc1 | < 10

Tested on: SNB-75
Experiment: Growth inhibition of human SNB75 cells at 10 uM after 48 hrs by SRB assay
Type: functional
Settings: SNB-75, 48 h, read-out: GI
In short: as §1

Row | SMILES | inhibition of growth at 10 µM [%]
15 | Cc1ccc(C(=O)Nc2ccc(Cl)cc2C(=O)Nc2ccccc2)cc1 | 28

Tested on: not listed separately
Experiment: Growth inhibition of human HCT15 cells at 10 uM after 48 hrs by SRB assay
Type: functional
Settings: HCT-15, 48 h, read-out: GI
In short: as §1

Row | SMILES | inhibition of growth at 10 µM [%]
16 | Cc1ccc(C(=O)Nc2ccc(Cl)cc2C(=O)Nc2ccccc2)cc1 | 11

Tested on: DU-145
Experiment: Growth inhibition of human DU145 cells at 10 uM after 48 hrs by SRB assay
Type: functional
Settings: DU-145, 48 h, read-out: GI
In short: as §1

Row | SMILES | inhibition of growth at 10 µM [%]
17 | Cc1ccc(C(=O)Nc2ccc(Cl)cc2C(=O)Nc2ccccc2)cc1 | < 10

Tested on: SNB-19
Experiment: Growth inhibition of human SNB19 cells at 10 uM after 48 hrs by SRB assay
Type: functional
Settings: SNB-19, 48 h, read-out: GI
In short: as §1

Row | SMILES | inhibition of growth at 10 µM [%]
18 | Cc1ccc(C(=O)Nc2ccc(Cl)cc2C(=O)Nc2ccccc2)cc1 | 13

Tested on: Malme-3M
Experiment: Growth inhibition of human MALME-3M cells at 10 uM after 48 hrs by SRB assay
Type: functional
Settings: read-out: GI
In short: as §1

Row | SMILES | inhibition of growth at 10 µM [%]
19 | Cc1ccc(C(=O)Nc2ccc(Cl)cc2C(=O)Nc2ccccc2)cc1 | 12

Tested on: COLO 205
Experiment: Growth inhibition of human COLO205 cells at 10 uM after 48 hrs by SRB assay
Type: functional
Settings: COLO 205, 48 h, read-out: GI
In short: as §2

Row | SMILES | inhibition of growth at 10 µM [%]
20 | Cc1ccc(C(=O)Nc2ccc(Cl)cc2C(=O)Nc2ccccc2)cc1 | < 10

Tested on: IGROV-1
Experiment: Growth inhibition of human IGROV1 cells at 10 uM after 48 hrs by SRB assay
Type: functional
Settings: IGROV-1, 48 h, read-out: GI
In short: as §1

Row | SMILES | inhibition of growth at 10 µM [%]
21 | Cc1ccc(C(=O)Nc2ccc(Cl)cc2C(=O)Nc2ccccc2)cc1 | < 10

Tested on: not listed separately
Experiment: Growth inhibition of human LOXIMVI cells at 10 uM after 48 hrs by SRB assay
Type: functional
Settings: LOX IMVI, read-out: GI
In short: as §1

Row | SMILES | inhibition of growth at 10 µM [%]
22 | Cc1ccc(C(=O)Nc2ccc(Cl)cc2C(=O)Nc2ccccc2)cc1 | < 10

Tested on: PC-3
Experiment: Growth inhibition of human PC3 cells at 10 uM after 48 hrs by SRB assay
Type: functional
Settings: PC-3, 48 h, read-out: GI
In short: as §1

Row | SMILES | inhibition of growth at 10 µM [%]
23 | Cc1ccc(C(=O)Nc2ccc(Cl)cc2C(=O)Nc2ccccc2)cc1 | 15

Tested on: HCT-116
Experiment: Growth inhibition of human HCT116 cells at 10 uM after 48 hrs by SRB assay
Type: functional
Settings: HCT-116, 48 h, read-out: GI
In short: as §1

Row | SMILES | inhibition of growth at 10 µM [%]
24 | Cc1ccc(C(=O)Nc2ccc(Cl)cc2C(=O)Nc2ccccc2)cc1 | < 10

Tested on: MDA-MB-231
Experiment: Growth inhibition of human MDA-MB-231 cells at 10 uM after 48 hrs by SRB assay
Type: functional
Settings: MDA-MB-231, 48 h, read-out: GI
In short: as §1

Row | SMILES | inhibition of growth at 10 µM [%]
25 | Cc1ccc(C(=O)Nc2ccc(Cl)cc2C(=O)Nc2ccccc2)cc1 | 16

Tested on: not listed separately
Experiment: Growth inhibition of human HCC2998 cells at 10 uM after 48 hrs by SRB assay
Type: functional
Settings: HCC 2998, 48 h, read-out: GI
In short: as §1

Row | SMILES | inhibition of growth at 10 µM [%]
26 | Cc1ccc(C(=O)Nc2ccc(Cl)cc2C(=O)Nc2ccccc2)cc1 | < 10

Tested on: TK-10
Experiment: Growth inhibition of human TK10 cells at 10 uM after 48 hrs by SRB assay
Type: functional
Settings: TK-10, 48 h, read-out: GI
In short: as §1

Row | SMILES | inhibition of growth at 10 µM [%]
27 | Cc1ccc(C(=O)Nc2ccc(Cl)cc2C(=O)Nc2ccccc2)cc1 | < 10

Tested on: 786-0
Experiment: Growth inhibition of human 786-0 cells at 10 uM after 48 hrs by SRB assay
Type: functional
Settings: 786-0, 48 h, read-out: GI
In short: as §2

Row | SMILES | inhibition of growth at 10 µM [%]
28 | Cc1ccc(C(=O)Nc2ccc(Cl)cc2C(=O)Nc2ccccc2)cc1 | < 10

Tested on: not listed separately
Experiment: Growth inhibition of human OVCAR4 cells at 10 uM after 48 hrs by SRB assay
Type: functional
Settings: OVCAR-4, 48 h, read-out: GI
In short: as §1

Row | SMILES | inhibition of growth at 10 µM [%]
29 | Cc1ccc(C(=O)Nc2ccc(Cl)cc2C(=O)Nc2ccccc2)cc1 | 11

Tested on: not listed separately
Experiment: Growth inhibition of human RXF393 cells at 10 uM after 48 hrs by SRB assay
Type: functional
Settings: RXF 393, 48 h, read-out: GI
In short: as §1

Row | SMILES | inhibition of growth at 10 µM [%]
30 | Cc1ccc(C(=O)Nc2ccc(Cl)cc2C(=O)Nc2ccccc2)cc1 | < 10

Tested on: NCI-H460
Experiment: Growth inhibition of human NCI-H460 cells at 10 uM after 48 hrs by SRB assay
Type: functional
Settings: NCI-H460, 48 h, read-out: GI
In short: as §1

Row | SMILES | inhibition of growth at 10 µM [%]
31 | Cc1ccc(C(=O)Nc2ccc(Cl)cc2C(=O)Nc2ccccc2)cc1 | < 10

Tested on: SN12C
Experiment: Growth inhibition of human SN12C cells at 10 uM after 48 hrs by SRB assay
Type: functional
Settings: read-out: GI
In short: as §1

Row | SMILES | inhibition of growth at 10 µM [%]
32 | Cc1ccc(C(=O)Nc2ccc(Cl)cc2C(=O)Nc2ccccc2)cc1 | < 10

Tested on: NCI-H322M
Experiment: Growth inhibition of human NCI-H322M cells at 10 uM after 48 hrs by SRB assay
Type: functional
Settings: read-out: GI
In short: as §1

Row | SMILES | inhibition of growth at 10 µM [%]
33 | Cc1ccc(C(=O)Nc2ccc(Cl)cc2C(=O)Nc2ccccc2)cc1 | < 10
